Assay results reported in the RNAGym collection of RNA variant scans (doi:10.1126/science.aae0568).
Variants at the floor of the assay were thinned out.

B1: tRNA (parent)
chain: GUUCCGUUGGCGUAAUGGUAACGCGUCUCCCUCCUAAGGAGAAGACUGCGGGUUCGAGUCCCGUACGGAACG

Variants of: B1
Test: yeast fitness relative to wild type (ratio to wild type); higher = fitter; tRNA-Arg(CCU), competitive growth, 37 C, YPD
Outline: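 The tRNA-Arg(CCU) gene variants were made by chemical synthesis with a 3% per-site mutation rate at 69 sites and inserted at the native genomic locus of Saccharomyces cerevisiae. After pooling, the strains were competed in YPD at 37°C for 24 hours in six parallel replicates. Gene amplicons from the start population and each end population were read by 100-nucleotide paired-end sequencing, and Darwinian fitness relative to wild type was taken from genotype frequency changes. Genotypes needed ≥ 100 starting reads, and estimates < 0.5 were set to 0.5.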

Variant | yeast fitness
GUUCCGUUGGCGGAAUGGUAACGCGUCCCCCUCCUAACGAGAAGACUGCGGGUUCGAGUCCCGUACGGAACG [U13G U28C G38C] | ≤ 0.5
GUUCCGUUGGCGGAAUGGUAACGCGUCUCCCUCCUAAGGAGAAAAUUGCGGGUUCGAGUCCCGUACGGCACG [U13G G44A C46U A69C] | 0.646
GUUCCGUUGGCGGAAUGGUAACGCGUCACCCUCCUAAGGAGAAGACUGCGGGCUGGAGUCCCGUAAGGAACG [U13G U28A U53C C55G C66A] | ≤ 0.5
GUUCCGUUGGCGGAAUGGUAACGCGUCUCCCUCCGAAGGGGAAGACUGCGGGUUCGAGUCCCGUAUGGAACG [U13G U35G A40G C66U] | 0.526
GUUCCGUUGGCGGAAUGGUAACGCGUCACACUCCUAAGGAGAAGACUGCGGGUUCGAGUCCCGUACGGUACG [U13G U28A C30A A69U] | 0.554
GUUCCGUUGGCGGAAUGGGAACGCGUCUCCCUCCUAAGGAGAAGACUGCGGGUUCGGGUCCUGUACGGAACG [U13G U19G A57G C62U] | ≤ 0.5
GUUCCGUUGGCGGAAUGGUAACGCGUCUCCCUCCUAAGGAGAAGACUGCGGGUUCGAGUCCCGUACGCAACG [U13G G68C] | 0.584
GUUCCGUUGGCGGAAUGGUAACGCGUCUCCCUCCUAAGGAGAAGACUACGGGUUCGAGUCCGGUACGGUACG [U13G G48A C62G A69U] | 0.599
GUUCCGUUGGCGGAAUGGUAACGCGUCUCCCUCCAAGGGAGAUGCCUGCGGGUUCGAGUCCCGUCCGGAACG [U13G U35A A37G A43U A45C A65C] | ≤ 0.5
GUUCCGUUGGCGGAAUGGUAACGCGUCUCCCUCCUAAGGAGAAGACAGCGGGUUCGAGUCCCGUACGAAACG [U13G U47A G68A] | 0.737
GUUCCGUUGGCGGAAUGGUAACGCGUCUCCCUCCUAAGGAGAAGACUGCGGGUUCGACUCCUGUACGGAUCG [U13G G58C C62U A70U] | ≤ 0.5
GUUCCGUUGGCGGAAUGGUAACGCGUCUCCCUCCUAAGCAGAAGACUGCGGGUUCGAGUCCCGUACGGUACG [U13G G39C A69U] | 0.625
GUUCCGUUGGCGGAAUGGUAACGCGUCUCCCACCUAAGGAGAAGACUGCGGGUUCGAGUACCAUACGGAACG [U13G U32A C60A G63A] | ≤ 0.5
GUUCCGUUGGCGUCGUGGUAACGCGUCUCCCUCCUAAGGAGAAGAGUGCGGGUUCGAGUCCCGUACGGGACG [A14C A15G C46G A69G] | ≤ 0.5
GUUCCGUUGGCGGAAUGGUAACGCGUCUCCCUCCCAAAGAGUAGACUGCGGGUUCGACUCCCGUACGGAACG [U13G U35C G38A A42U G58C] | ≤ 0.5
GUUCCGUUGGCGGAAUGGUAACGCGUCUCCCUCCUAAGGAGAAGACUGCGGGUUCGAGUCCCGUACCGAACG [U13G G67C] | 0.777
GUUCCGUUGGCGGAAGGGUAACGCGUCUCCGUCCUAAGGAGAAGACUGUGGGUUCGAGUCCCGUACGGAACG [U13G U16G C31G C49U] | ≤ 0.5
GUUCCGUUGGCGUCCUGGUAACGCGUCUCCCUCCUAAGGAGAAGACUGCGGGUUCGAGUCCCGUACGGAACG [A14C A15C] | 0.518
GUUCCGUUGGCGGAAUGGUAACGCGUCUCCCUCCUAAGGAGAAGACUACGGGUUCGAGUCCCGUUCGGAACG [U13G G48A A65U] | 0.654

Variant | yeast fitness
GUUCCGUUGGCGGAAUGGUAACGCGUCUCCCUCCUAACGAGGAGACUGCGGGUUCCAGACCCGUACGGAUCG [U13G G38C A42G G56C U59A A70U] | ≤ 0.5
GUUCCGUUGGCGUCCUGGUAACGCGUUUACCUCGUAAGGAGAAGACUGCCGGUUCGAGUCCCGUACGGAACG [A14C A15C C27U C29A C34G G50C] | 0.597
GUUCCGUUGGCGGAAUGGUAACGCGUCUCCCACCUAAGGAGAAGACUCCGAGUUCGAGUCUCGUACGGGACG [U13G U32A G48C G51A C61U A69G] | ≤ 0.5
GUUCCGUUGGCGGAAUGGUAACGCGUCUCCCUCCUAAGGAGAAGACUGCGGGUUCGACUCCCGUACGGAACG [U13G G58C] | 0.969
GUUCCGUUGGCGGAAUGGUAACGCGUCUCCCUCCUAAGGAGAAGACUGCGGGUUCGAAUCCCGUACGGAACG [U13G G58A] | 1.08
GUUCCGUUGGCGGAAUGGUAACGCGUCUCCCUCCUAAGGAGAAGACUGCGGGCUCGAGUCCCGCACGGAACG [U13G U53C U64C] | ≤ 0.5
GUUCCGUUGGCGUCGUGGUAACGCGUCUCCCUCCUAAGGAGGAGACUGCGGGUUCGAGUCCCGUACGGAUCG [A14C A15G A42G A70U] | 0.569
GUUCCGUUGGCGGAAUGGUAACGCGUCUCCCUCCUAAGGAGAACACUGCGGGUUCGAGUCCCGUACGGAACG [U13G G44C] | 0.774
GUUCCGUUGGCGGAAUGGUAACGCGUCUCCCUCCUAAGGAGAAGACUGCGGGCUCGAGUCCCGUACCGAACG [U13G U53C G67C] | 0.771
GUUCCGUUGGCGGAAUGGUAACGCGUCUCCCUCCUAAGGAGAAGACAGCGGGUUCGAGUCCCGUACGGAACG [U13G U47A] | 0.976
GUUCCGUUGGCGGAAUGGAAACGCGUUUUCCUCCUAAGGAGAAGACUGCGGGUUCGAGUCCCGUACGGAACG [U13G U19A C27U C29U] | ≤ 0.5
GUUCCGUUGGCGGAACGGUAACGCGUCUCCCUCCUAAGGAGAAGACUGCGGGUUAGAGUCCCGUACGGAACG [U13G U16C C55A] | ≤ 0.5
GUUCCGUUGGCGUCCUGGUAUCGCGUCUCCCUCCUAAGGAGAAGACUGCGGGUUCGGGUCCCGUGCGGAACG [A14C A15C A21U A57G A65G] | ≤ 0.5
GUUCCGUUGGCGGAAUGGUAACGCGUCUCCCUCCCAAAGAGUAGACUGCGGGUUCGACUCCCGUUCGGAACG [U13G U35C G38A A42U G58C A65U] | ≤ 0.5
GUUCCGUUGGCGUCCUGGUAACGCGUUUACCUCGUAAGAAGAAGACUGCCGGUUCGAGUCCCGUACGGAACG [A14C A15C C27U C29A C34G G39A G50C] | ≤ 0.5
GUUCCGUUGGCGGAACGGUAACGCGUCUCCCUCCUAAGCAGAAGACUGCGGGUUCGAGUCCCGUGCGGAACG [U13G U16C G39C A65G] | ≤ 0.5
GUUCCGUUGGCGGAAUGGUAACGCGUCACCCUCCUAAGGAGAAGACUGCGGGUUGGAGUCCCGUAAGGAACG [U13G U28A C55G C66A] | 0.63
GUUCCGUUGGCGGAAUGGGAACGCGUCUCCCUCCUAAGGAGAAGACUGCGGGUUCGAGUCCCGUACGGAACG [U13G U19G] | 1.05
GUUCCGUUGGCGGAAUGGUAACGCGUCUCCCUCCUAAGCAGAAGAUUGCGGGUUCGAGUCCCGUACGGAACG [U13G G39C C46U] | 0.535
